This is an account of results in ChEMBL document CHEMBL4028856, “Discovery of Small Molecules Targeting the Synergy of Cardiac Transcription Factors GATA4 and NKX2-5” (J Med Chem, 2017).

The target in data set [1] is Mitogen-activated protein kinase 14 (Homo sapiens) (UniProt Q16539). The data set can be described thus: Inhibition of human p38alpha MAPK at 30 uM. In a few lines: (§1)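 48-kinase profiling panel; compounds tested at 30 μM in duplicate.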
Data set [2] addresses Transcription factor GATA-4 (Rattus norvegicus) (UniProt P46152). The data set can be described thus: Inhibition of binding of GATA4 to [32P]-double stranded oligonucleotide in neonatal rat ventricular cardiomyocytes at 50 uM measured after 24 hrs by EMSA method. The essentials:
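Neonatal rat cardiomyocytes treated 24 h with 50 μM; nuclear extracts incubated 20 min with [α-32P]dCTP Klenow-labeled GATA4- or NKX2-5-site oligonucleotide in HEPES/NaCl/KCl/MgCl2 buffer with poly(dI-dC); 5% native PAGE, phosphorimager; supershift with anti-GATA4/NKX2-5; relative to vehicle, mean ± SD, n = 3–5.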
(In general: A gel shift assay detects complexes by their altered migration in electrophoresis.)

The target in data set [3] is T1, GATA4/NKX2-5 (Rattus norvegicus) (UniProt P46152+O35767). The experiment in a line: Inhibition of GATA4/NKX2-5 interaction in neonatal rat ventricular cardiomyocytes assessed as decrease in endothelin-1 induced mRNA level of ANP at 10 uM preincubated for 1 hr followed by endothelin-1 addition measured after 23 hrs by real-time PCR analysis. The essentials:
(§2)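 Neonatal rat ventricular myocytes (2–4-day-old Sprague-Dawley or Wistar), preplated, seeded on 6-well plates, moved to complete serum-free medium next day and cultured 24 h. Compounds (10–100 μM) added 1 h before 100 nM endothelin-1 or none; ANP and BNP mRNA quantified by RT-PCR at 24 h, normalized to 18S RNA, relative to vehicle; mean ± SD, n = 3–6.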
A general note: Real-time PCR tracks product formation cycle by cycle.

Data set [4] deals with T1, GATA4/NKX2-5 (Rattus norvegicus). The experiment in a line: Inhibition of GATA4/NKX2-5 interaction in neonatal rat ventricular cardiomyocytes assessed as decrease in endothelin-1 induced mRNA level of BNP at 10 uM preincubated for 1 hr followed by endothelin-1 addition measured after 23 hrs by real-time PCR analysis. The essentials:
as §2

Data set [5] addresses Hydroxycarboxylic acid receptor 2 (Homo sapiens) (UniProt Q8TDS4). The experiment in a line: Agonist activity at human GPR109A expressed in Chem-4 cells assessed as induction of calcium flux at 12.5 uM by fluorescence assay. Format: functional, cell-based. In a few lines: (§3)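 GPCR profiling panel of cell-based functional assays covering 165 GPCRs; agonist mode tested at 12.5 μM and antagonist mode at 10 μM, in duplicate.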
(In general: Calcium assays in cells follow changes in intracellular calcium, usually with a dye or a luminescent sensor.)

Data set [6] has as its target Epidermal growth factor receptor (Homo sapiens) (UniProt P00533). The experiment in a line: Inhibition of human EGFR at 30 uM. In a few lines: as §1
Data set [7] is described as follows: Induction of aggregation of compounds at 100 uM by nephalometric method.
Data set [8] concerns the target Mitogen-activated protein kinase 1 (Homo sapiens) (UniProt P28482). The data set can be described thus: Inhibition of human ERK2 at 30 uM. The essentials: as §1
Data set [9] is described as follows: Drug metabolism in mouse embryonic stem cells assessed as formation of N-[4-(Ethylamino)phenyl]-5-methyl-3-phenylisoxazole-4-carboxamide at 3 to 5 uM measured after 10 days by HPLC/MS method. Format: ADME, cell-based. The following applies: embryonic stem cell, 240 h. In a few lines:
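Mouse embryonic stem cells exposed 5 and 10 days to 3 or 5 μM, with DMSO and EB differentiation medium blanks. Medium extracted with chloroform; cells pelleted, saline-washed twice, sonicated in chloroform. UPLC-ESI(+)-QTOF/MS, BEH C18, 0.1% formic acid water/acetonitrile gradient 7–80% B over 5 min, 0.6 mL/min, 40 °C.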

Data set [10] addresses Transcription factor GATA-4 (Mus musculus) (UniProt Q08369). The experiment in a line: Inhibition of mouse GATA4-driven transactivation of luciferase reporter construct containing BNP minimal promoter expressed in African green monkey COS-1 cells after 30 hrs by luminometer. It counts as cell-based. The essentials: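 COS-1 cells co-transfected with firefly luciferase driven by BNP minimal or −90 bp BNP promoter, Renilla pRL-TKd238, and pMT2-GATA4 or empty pMT2. Compounds added 6 h post-transfection in 0.1% DMSO, refreshed with medium at 24 h; lysis at 30 h; dual-luciferase, firefly/Renilla normalized to vehicle; triplicate wells.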

Data set [11] addresses Growth hormone secretagogue receptor type 1 (Homo sapiens) (UniProt Q92847). The experiment in a line: Antagonist activity at human GHS-R at 10 uM by ELISA. The following applies: in the assay text read “by calcium flux assay” for “by ELISA”. In a few lines: as §3
The target of data set [12] is GATA4/NKX2-5 (Mus musculus) (UniProt Q08369+P42582). The experiment in a line: Inhibition of mouse GATA4/FLAG-tagged NKX2-5 interaction expressed in African green monkey COS-1 cells at 100 uM by coimmunoprecipitation method. It counts as cell-based. In a few lines: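 FLAG-NKX2-5 and GATA4 lysates from COS-1 cells incubated overnight at 4 °C with anti-FLAG agarose in Tris/NaCl/Triton lysis buffer with protease/phosphatase inhibitors; beads washed thrice, eluted by boiling, SDS-PAGE, immunoblotted for GATA4 and NKX2-5, ECL detection.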

In data set [13] the target is T1, GATA4/NKX2-5 (Rattus norvegicus). The experiment in a line: Inhibition of GATA4/NKX2-5 interaction in neonatal rat ventricular cardiomyocyte hypertrophy model assessed as decrease in mechanical stretching-induced cell surface area at 10 uM after 48 hrs by alpha-actinin/phalloidin/DAPI staining-based fluorescence microscopic method. The essentials:
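Neonatal rat ventricular myocytes seeded at 10^6/well on collagen I flexible plates, cultured 48 h, then given 10 μM in serum-free medium under equibiaxial cyclic stretch (0.5 Hz, 10–20%) 48 h; nonstretched controls. Fixed, stained α-actinin/phalloidin/DAPI; α-actinin+ cell area (>200 cells/specimen) normalized to untreated nonstretched; three experiments, mean ± SEM.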

Active and inactive are the calls of the source. The calls are words filed in the database; no cut-off is given here.

Transcription factor GATA-4 (Mus musculus), sequence (Q08369 whole entry): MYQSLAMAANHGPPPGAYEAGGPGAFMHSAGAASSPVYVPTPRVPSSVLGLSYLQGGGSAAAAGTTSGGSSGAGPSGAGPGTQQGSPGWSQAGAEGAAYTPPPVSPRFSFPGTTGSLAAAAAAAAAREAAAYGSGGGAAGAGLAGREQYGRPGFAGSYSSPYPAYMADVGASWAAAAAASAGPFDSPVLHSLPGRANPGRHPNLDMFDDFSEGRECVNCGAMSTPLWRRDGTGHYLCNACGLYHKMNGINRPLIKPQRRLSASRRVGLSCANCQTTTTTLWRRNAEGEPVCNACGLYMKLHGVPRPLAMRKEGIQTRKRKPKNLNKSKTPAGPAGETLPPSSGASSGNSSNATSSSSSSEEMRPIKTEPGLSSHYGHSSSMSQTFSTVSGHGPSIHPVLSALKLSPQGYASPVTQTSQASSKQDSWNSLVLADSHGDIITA
Growth hormone secretagogue receptor type 1 (Homo sapiens), sequence (Q92847 whole entry): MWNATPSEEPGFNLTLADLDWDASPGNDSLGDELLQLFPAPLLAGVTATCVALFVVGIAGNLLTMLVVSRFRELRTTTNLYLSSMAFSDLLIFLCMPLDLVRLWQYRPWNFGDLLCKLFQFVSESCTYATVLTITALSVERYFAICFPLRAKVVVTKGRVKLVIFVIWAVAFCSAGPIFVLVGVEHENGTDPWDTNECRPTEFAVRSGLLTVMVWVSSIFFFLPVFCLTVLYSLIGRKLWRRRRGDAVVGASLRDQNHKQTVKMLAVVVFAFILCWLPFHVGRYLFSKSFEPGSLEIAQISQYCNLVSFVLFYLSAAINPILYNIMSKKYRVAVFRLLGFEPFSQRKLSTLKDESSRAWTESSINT
Epidermal growth factor receptor (Homo sapiens), sequence (P00533 whole entry): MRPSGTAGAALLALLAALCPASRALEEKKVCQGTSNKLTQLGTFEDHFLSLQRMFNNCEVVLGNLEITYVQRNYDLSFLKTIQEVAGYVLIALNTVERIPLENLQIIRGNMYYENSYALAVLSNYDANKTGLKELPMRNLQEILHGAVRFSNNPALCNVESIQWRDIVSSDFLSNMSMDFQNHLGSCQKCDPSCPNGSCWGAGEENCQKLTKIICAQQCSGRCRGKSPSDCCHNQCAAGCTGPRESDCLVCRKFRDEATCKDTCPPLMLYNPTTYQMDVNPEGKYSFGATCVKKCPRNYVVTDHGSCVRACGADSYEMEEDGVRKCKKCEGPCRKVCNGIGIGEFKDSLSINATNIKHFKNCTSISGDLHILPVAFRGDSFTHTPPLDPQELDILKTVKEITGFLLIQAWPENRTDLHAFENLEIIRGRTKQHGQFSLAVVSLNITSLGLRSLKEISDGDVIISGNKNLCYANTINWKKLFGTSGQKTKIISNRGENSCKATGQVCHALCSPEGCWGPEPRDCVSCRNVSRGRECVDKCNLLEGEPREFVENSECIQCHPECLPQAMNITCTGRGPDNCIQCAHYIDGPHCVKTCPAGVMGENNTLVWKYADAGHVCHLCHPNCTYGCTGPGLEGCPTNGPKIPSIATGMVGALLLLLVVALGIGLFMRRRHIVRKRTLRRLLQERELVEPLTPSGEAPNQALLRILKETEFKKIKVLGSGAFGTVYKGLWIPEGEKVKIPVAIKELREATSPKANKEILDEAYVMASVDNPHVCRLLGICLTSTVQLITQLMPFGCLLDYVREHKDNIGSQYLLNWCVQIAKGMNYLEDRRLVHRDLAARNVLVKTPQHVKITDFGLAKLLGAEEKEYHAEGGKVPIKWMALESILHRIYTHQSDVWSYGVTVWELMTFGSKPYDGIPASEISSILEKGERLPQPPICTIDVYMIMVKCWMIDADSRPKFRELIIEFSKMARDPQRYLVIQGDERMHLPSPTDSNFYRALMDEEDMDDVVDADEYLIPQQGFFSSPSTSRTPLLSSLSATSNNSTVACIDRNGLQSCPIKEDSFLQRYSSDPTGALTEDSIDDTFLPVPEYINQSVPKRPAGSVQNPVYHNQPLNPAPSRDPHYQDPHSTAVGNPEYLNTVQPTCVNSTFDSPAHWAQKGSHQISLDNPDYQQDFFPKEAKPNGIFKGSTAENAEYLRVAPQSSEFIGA
Transcription factor GATA-4 (Rattus norvegicus), sequence (P46152 whole entry): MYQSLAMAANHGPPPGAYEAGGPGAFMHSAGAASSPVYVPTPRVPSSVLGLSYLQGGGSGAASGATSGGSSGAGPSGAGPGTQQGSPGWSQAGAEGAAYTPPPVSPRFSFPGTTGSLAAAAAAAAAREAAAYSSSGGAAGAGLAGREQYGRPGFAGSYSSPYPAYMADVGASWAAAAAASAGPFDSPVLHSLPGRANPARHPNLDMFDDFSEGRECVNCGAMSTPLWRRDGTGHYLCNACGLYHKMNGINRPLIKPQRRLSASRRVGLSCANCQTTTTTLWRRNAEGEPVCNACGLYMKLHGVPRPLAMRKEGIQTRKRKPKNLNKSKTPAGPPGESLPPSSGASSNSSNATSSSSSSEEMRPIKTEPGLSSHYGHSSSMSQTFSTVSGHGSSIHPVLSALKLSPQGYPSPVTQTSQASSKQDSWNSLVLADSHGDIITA
Mitogen-activated protein kinase 14 (Homo sapiens), sequence (Q16539 whole entry): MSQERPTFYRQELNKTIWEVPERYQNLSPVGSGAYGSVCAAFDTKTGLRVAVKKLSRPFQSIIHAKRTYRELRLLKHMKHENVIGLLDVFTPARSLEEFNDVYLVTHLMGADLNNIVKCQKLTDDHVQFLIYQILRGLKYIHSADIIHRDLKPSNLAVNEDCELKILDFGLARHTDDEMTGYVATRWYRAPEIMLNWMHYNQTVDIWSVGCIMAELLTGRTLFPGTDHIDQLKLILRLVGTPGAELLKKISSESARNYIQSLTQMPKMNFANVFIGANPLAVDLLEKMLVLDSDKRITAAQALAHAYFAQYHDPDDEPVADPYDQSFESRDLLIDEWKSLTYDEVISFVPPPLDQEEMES
Mitogen-activated protein kinase 1 (Homo sapiens), sequence (P28482 whole entry): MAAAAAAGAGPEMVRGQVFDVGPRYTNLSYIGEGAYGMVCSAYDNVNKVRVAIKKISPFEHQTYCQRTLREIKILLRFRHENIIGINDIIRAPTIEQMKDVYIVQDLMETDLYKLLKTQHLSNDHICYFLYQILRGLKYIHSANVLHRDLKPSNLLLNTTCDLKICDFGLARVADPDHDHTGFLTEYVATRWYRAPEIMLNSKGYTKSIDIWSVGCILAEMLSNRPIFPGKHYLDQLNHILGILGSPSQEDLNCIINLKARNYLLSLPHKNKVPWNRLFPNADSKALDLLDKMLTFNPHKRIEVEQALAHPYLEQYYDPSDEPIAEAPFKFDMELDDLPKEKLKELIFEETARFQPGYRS
Hydroxycarboxylic acid receptor 2 (Homo sapiens), sequence (Q8TDS4 whole entry): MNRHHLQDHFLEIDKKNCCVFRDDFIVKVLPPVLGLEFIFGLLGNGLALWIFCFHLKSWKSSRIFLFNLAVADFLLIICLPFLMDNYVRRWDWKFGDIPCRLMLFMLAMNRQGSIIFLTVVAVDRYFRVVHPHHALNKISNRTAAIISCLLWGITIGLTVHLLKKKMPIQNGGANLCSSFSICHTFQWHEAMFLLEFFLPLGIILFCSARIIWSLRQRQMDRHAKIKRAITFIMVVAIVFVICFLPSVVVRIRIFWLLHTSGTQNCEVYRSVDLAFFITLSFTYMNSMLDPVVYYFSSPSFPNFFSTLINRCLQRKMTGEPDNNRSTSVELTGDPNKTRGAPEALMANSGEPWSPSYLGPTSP

As usually defined, the inhibition is how much of the control response was suppressed. On to `CCN(CC)c1ccc(NC(=O)c2c(-c3ccccc3)noc2C)cc1`, for which the inhibition entry in [1] and in data set [8] was “inactive” each time. Further, the inhibition in data set [2] was 29%; in data set [3] it was 32%; in data set [4] it was 68%; in data set [6] it was 54%; in [11], 65.2%. In data set [5], the result was inactive. In [7], the outcome was Active. Also, in data set [9], the Drug metabolism entry is reported as “Metabolite_Detected”. The inhibition result in data set [10], in data set [12] and in data set [13] was “Active” throughout.
